According to ChEMBL document CHEMBL1932985, “Identification of biaryl sulfone derivatives as antagonists of the histamine H₃ receptor: discovery of (R)-1-(2-(4'-(3-methoxypropylsulfonyl)biphenyl-4-yl)ethyl)-2-methylpyrrolidine (APD916)” (Bioorg Med Chem Lett, 2012):
Each block holds one compound with its values, some of them ahead of it. Calls of active or inactive are those of the source. The calls are words filed in the database; no cut-off is given here.

How the values were obtained:
Histamine H3 receptor = Histamine H3 receptor (Rattus norvegicus, UniProt Q9QYN8); experiment: Displacement of N-[3H]-methylhistamine from histamine H3 receptor in rat cortex membranes; type: cell membranes, Membrane
Chain of Histamine H3 receptor (Q9QYN8 whole entry): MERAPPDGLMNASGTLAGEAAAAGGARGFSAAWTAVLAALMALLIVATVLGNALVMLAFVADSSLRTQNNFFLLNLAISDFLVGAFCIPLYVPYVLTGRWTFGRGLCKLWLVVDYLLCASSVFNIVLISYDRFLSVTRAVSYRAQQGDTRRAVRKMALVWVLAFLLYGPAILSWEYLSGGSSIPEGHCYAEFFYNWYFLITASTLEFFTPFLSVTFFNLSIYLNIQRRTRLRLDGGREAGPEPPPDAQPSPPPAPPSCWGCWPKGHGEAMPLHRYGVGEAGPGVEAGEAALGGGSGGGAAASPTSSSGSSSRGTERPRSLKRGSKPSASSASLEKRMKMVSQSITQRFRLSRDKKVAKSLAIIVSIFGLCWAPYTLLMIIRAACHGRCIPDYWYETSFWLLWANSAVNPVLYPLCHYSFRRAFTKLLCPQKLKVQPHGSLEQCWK

Rattus norvegicus [1] = experiment: Effect on sleep-awake cycle in EEG/EMG Sprague-Dawley rat model assessed as increase in wakefulness at 0.6 mg/kg, po measured for 4 hrs; type: functional, organism-based; design: dose 0.6 mg/kg
Summary of the method: (§1)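 Rats with chronically implanted cortical electrodes dosed orally (0.6 mg/kg; dose-response also run) during subjective night, about four hours after lights on; wake time recorded over 8 h versus vehicle and assessed over first 1, 2 and 4 h; means ± SEM.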

Rattus norvegicus [2] = experiment: Effect on sleep-awake cycle in EEG/EMG Sprague-Dawley rat model assessed as increase in wakefulness at 0.6 mg/kg, po measured for 2 hrs; type: functional, organism-based; design: dose 0.6 mg/kg; summary of the method: as §1
Rattus norvegicus [3] = experiment: Effect on sleep-awake cycle in EEG/EMG Sprague-Dawley rat model assessed as increase in wakefulness at 0.3 mg/kg, po measured for 2 hrs; type: functional, organism-based; design: dose 0.3 mg/kg; summary of the method: as §1
Rattus norvegicus [4] = experiment: Inhibition of RAMH-induced dipsogenia in Sprague-Dawley rat at 0.6 mg/kg, po administered 30 mins prior to RAMH challenge measured up to 20 mins; type: functional, organism-based; design: dose 0.6 mg/kg
Summary of the method: (§2)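 Rats given compound orally 0.5 h (or, for duration of action, at selected times up to 6 h) before RAMH 10 mg/kg SC; water consumed over 20 min measured. Screening doses 1 or 0.3 mg/kg PO, also 0.1 mg/kg; duration study at 0.6 mg/kg PO. MED = minimum dose fully inhibiting drinking; means ± SEM.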

[5] = biological target: Histamine H1 receptor (Homo sapiens) (UniProt P35367); experiment: Binding affinity to H1 receptor at 10 uM relative to control
Chain of Histamine H1 receptor (Homo sapiens) (P35367 whole entry): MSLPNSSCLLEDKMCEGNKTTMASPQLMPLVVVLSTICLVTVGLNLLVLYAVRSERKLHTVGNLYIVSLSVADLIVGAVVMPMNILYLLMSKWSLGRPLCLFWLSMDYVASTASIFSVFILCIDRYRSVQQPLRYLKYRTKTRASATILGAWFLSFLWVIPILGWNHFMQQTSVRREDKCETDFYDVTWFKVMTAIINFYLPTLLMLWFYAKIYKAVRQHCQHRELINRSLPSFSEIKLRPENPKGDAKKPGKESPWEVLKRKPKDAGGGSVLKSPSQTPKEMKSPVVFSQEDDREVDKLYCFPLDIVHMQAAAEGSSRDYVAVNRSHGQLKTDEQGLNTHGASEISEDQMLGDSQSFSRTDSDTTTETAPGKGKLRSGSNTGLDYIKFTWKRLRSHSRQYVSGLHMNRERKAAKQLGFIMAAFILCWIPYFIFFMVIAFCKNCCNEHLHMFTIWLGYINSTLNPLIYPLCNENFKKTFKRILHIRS
Summary of the method: (§3)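 Broad binding panel of 80 receptors, including histamine H1, H2 and H4, with compound tested at 10 µM; binding expressed as percent of control.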

[6] = biological target: Histamine H4 receptor (Homo sapiens) (UniProt Q9H3N8); experiment: Binding affinity to H4 receptor at 10 uM relative to control; summary of the method: as §3
Rattus norvegicus [7] = experiment: Effect on sleep-awake cycle in EEG/EMG Sprague-Dawley rat model assessed as increase in wakefulness at 0.3 mg/kg, po measured for 1 hr; type: functional, organism-based; design: dose 0.3 mg/kg; summary of the method: as §1
Rattus norvegicus [8] = experiment: Inhibition of RAMH-induced dipsogenia in Sprague-Dawley rat at 0.6 mg/kg, po administered 1 hr prior to RAMH challenge measured up to 20 mins; type: functional, organism-based; design: dose 0.6 mg/kg; summary of the method: as §2
Rattus norvegicus [9] = experiment: Inhibition of RAMH-induced dipsogenia in Sprague-Dawley rat at 0.1 mg/kg, po administered 30 mins prior to RAMH challenge measured up to 20 mins; type: functional, organism-based; design: dose 0.1 mg/kg; summary of the method: as §2
[10] = biological target: Histamine H2 receptor (Homo sapiens) (UniProt P25021); experiment: Binding affinity to H2 receptor at 10 uM relative to control; summary of the method: as §3
Chain of Histamine H2 receptor (Homo sapiens) (P25021 whole entry): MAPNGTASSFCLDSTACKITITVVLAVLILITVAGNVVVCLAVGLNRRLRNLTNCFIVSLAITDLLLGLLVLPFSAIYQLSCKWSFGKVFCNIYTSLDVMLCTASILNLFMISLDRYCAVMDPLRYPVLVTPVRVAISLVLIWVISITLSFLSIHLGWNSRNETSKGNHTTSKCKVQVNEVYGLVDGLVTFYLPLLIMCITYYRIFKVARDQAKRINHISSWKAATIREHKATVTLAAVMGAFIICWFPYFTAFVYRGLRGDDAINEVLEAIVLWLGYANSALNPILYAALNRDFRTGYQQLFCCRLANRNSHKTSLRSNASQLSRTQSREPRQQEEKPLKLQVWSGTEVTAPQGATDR

[11] = Solubility of the compound in water; type: physicochemical
Rattus norvegicus [12] = experiment: Inhibition of RAMH-induced dipsogenia in po dosed Sprague-Dawley rat administered 30 mins prior to RAMH challenge measured up to 20 mins; type: functional; conditions: read-out: MED; summary of the method: as §2
[13] = biological target: Voltage-gated inwardly rectifying potassium channel KCNH2 (Homo sapiens, UniProt Q12809); experiment: Inhibition of human ERG by patch-clamp assay
Chain of Voltage-gated inwardly rectifying potassium channel KCNH2 (Q12809 whole entry): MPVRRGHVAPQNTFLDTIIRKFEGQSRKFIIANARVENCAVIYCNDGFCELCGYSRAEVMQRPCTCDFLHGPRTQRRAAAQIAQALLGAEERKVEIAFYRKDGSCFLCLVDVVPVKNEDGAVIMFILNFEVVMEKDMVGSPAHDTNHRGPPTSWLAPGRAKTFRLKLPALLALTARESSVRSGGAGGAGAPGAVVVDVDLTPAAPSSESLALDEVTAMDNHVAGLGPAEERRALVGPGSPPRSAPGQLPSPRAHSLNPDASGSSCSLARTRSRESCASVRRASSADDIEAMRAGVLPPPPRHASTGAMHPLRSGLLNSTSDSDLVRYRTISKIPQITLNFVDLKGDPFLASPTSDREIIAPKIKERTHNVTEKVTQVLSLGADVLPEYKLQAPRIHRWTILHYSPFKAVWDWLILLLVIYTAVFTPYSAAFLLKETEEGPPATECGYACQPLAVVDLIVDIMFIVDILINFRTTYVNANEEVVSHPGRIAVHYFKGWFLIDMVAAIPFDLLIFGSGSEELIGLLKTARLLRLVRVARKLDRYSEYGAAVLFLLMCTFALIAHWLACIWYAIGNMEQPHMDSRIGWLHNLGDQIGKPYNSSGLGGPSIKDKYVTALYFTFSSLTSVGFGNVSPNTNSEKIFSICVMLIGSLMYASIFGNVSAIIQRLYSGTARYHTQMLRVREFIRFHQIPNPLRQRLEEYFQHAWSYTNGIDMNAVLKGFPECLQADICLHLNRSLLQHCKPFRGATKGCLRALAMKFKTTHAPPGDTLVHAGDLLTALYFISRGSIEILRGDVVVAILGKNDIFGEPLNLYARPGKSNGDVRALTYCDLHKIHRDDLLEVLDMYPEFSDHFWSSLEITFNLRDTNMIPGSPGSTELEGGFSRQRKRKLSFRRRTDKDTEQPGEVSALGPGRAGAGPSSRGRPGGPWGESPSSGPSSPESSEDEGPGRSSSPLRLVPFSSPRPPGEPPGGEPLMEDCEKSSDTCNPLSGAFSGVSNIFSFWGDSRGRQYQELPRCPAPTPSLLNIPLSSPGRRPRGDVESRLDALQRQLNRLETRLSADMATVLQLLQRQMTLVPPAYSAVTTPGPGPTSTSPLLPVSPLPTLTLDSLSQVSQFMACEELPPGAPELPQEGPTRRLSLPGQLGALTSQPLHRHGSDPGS

[14] = Tmax in Sprague-Dawley rat at 3 mg/kg, po and iv by LC-MS/MS analysis; type: ADME, organism-based; design: dose 3 mg/kg, route oral; conditions: in vivo
Summary of the method: (§4)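 Rats were given the compound both IV and PO in a routine PK study. Tmax came from the PO arm and Vss from the IV arm.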

[15] = Cmax in Sprague-Dawley rat plasma at 3 mg/kg, po and iv by LC-MS/MS analysis; type: ADME, organism-based; design: dose 3 mg/kg, route oral
Summary of the method: (§5)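 Rat PK after IV and PO dosing; plasma Cmax, Tmax, IV half-life and Vss determined; oral bioavailability from AUCpo/AUCiv. Metabolite exposure determined after a 3 mg/kg PO parent dose.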

[16] = Half life in Sprague-Dawley rat at 3 mg/kg, iv by LC-MS/MS analysis; type: ADME, organism-based; design: dose 3 mg/kg, route intravenous; conditions: in vivo; summary of the method: as §5
[17] = Ratio of drug level in brain to plasma in Sprague-Dawley rat at 3 mg/kg, po and iv after 0.75 to 3 hrs by LC-MS/MS analysis; type: ADME, organism-based; design: dose 3 mg/kg, route oral; conditions: read-out: BPR
Summary of the method: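 Brain (µg/mg) and plasma (µg/mL) levels were measured after oral dosing, with three rats per time point. The b/p ratio was the mean of the nine individual ratios.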

Rattus norvegicus [18] = experiment: Volume of distribution at steady state in Sprague-Dawley rat at 3 mg/kg, po and iv by LC-MS/MS analysis; type: ADME, organism-based; design: dose 3 mg/kg, route oral; conditions: in vivo; summary of the method: as §4
[19] = Oral bioavailability in Sprague-Dawley rat at 3 mg/kg by LC-MS/MS analysis; type: ADME, organism-based; conditions: in vivo; summary of the method: as §5

SMILES: COCS(=O)(=O)c1ccc(-c2ccc(CCN3CCC[C@H]3C)cc2)cc1
Ki (Histamine H3 receptor): 2.44 nM

SMILES: CC(C)S(=O)(=O)c1ccc(-c2ccc(CCN3CCC[C@H]3C)cc2)cc1
Ki (Histamine H3 receptor): 2.65 nM

SMILES: C[C@@H]1CCCN1CCc1ccc(-c2ccc(S(=O)(=O)CC3CCOCC3)cc2)cc1
minimal effective dose (Rattus norvegicus [12]): 0.3 mg/kg | Ki (Histamine H3 receptor): 0.17 nM

SMILES: COCCCS(=O)(=O)c1ccc(-c2ccc(CCN3CCC[C@H]3C)cc2)cc1.O=C(O)CC(O)(CC(=O)O)C(=O)O
solubility [11]: > 150 mg/mL

SMILES: C[C@@H]1CCCN1CCc1ccc(-c2ccc(S(=O)(=O)CC3CCCCO3)cc2)cc1 (stereo partly drawn)
Ki (Histamine H3 receptor): 0.2 nM

Further lines, with some results ahead:

inhibition [5]: < 50% | inhibition [6]: < 50% | inhibition [10]: < 50%
SMILES: COCCCS(=O)(=O)c1ccc(-c2ccc(CCN3CCC[C@H]3C)cc2)cc1
Activity (Rattus norvegicus [1]): inactive | Activity (Rattus norvegicus [2]): Active | Activity (Rattus norvegicus [3]): inactive | inhibition (Rattus norvegicus [4]): Active | Activity (Rattus norvegicus [7]): Active | inhibition (Rattus norvegicus [8]): Active | inhibition (Rattus norvegicus [9]): inactive

solubility [11]: > 30 mg/mL
SMILES: COCCS(=O)(=O)c1ccc(-c2ccc(CCN3CCC[C@H]3C)cc2)cc1.Cl

Ki (Histamine H3 receptor): 0.8 nM
SMILES: C[C@@H]1CCCN1CCc1ccc(-c2ccc(S(=O)(=O)CCCO)cc2)cc1
IC50 [13]: > 30000 nM | minimal effective dose (Rattus norvegicus [12]): 1 mg/kg

Tmax [14]: 18 min | Cmax [15]: 57 ng/mL | half-life [16]: 84 min | Kp [17]: 1.75 | Vdss (Rattus norvegicus [18]): 14.3 L/kg | bioavailability [19]: 46% | Ki (Histamine H3 receptor): 0.9 nM
SMILES: CCS(=O)(=O)c1ccc(-c2ccc(CCN3CCC[C@H]3C)cc2)cc1
minimal effective dose (Rattus norvegicus [12]): 0.3 mg/kg
